According to ChEMBL document CHEMBL1126762, “Synthesis and anaerobic activity of novel 1-carba-1-dethiacephalosporins” (J Med Chem, 1993):
Values after ≈ are worked out from the molar mass of the structure shown.

tested on: Eikenella corrodens; assay: Antibacterial activity against anaerobic Bacteroides corrodens 1874; format: functional; details: not given
How it was run: (§1)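 MIC by agar dilution following the NCCLS M11-A2 (2nd ed.) procedure for antimicrobial testing of anaerobic bacteria.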

Compound	MIC [µg/mL]
CO/N=C(\C(=O)N[C@@H]1C(=O)N2C(C(=O)O)=C(Sc3ncc(S(C)(=O)=O)s3)CC[C@H]12)c1csc(N)n1	> 128

tested on: Phocaeicola vulgatus; assay: Antibacterial activity against anaerobic Bacteroides vulgatus 1211; format: functional; details: not given; how it was run: as §1

Compound	MIC [µg/mL]
CO/N=C(\C(=O)N[C@@H]1C(=O)N2C(C(=O)O)=C(Sc3ncc(S(C)(=O)=O)s3)CC[C@H]12)c1csc(N)n1	16 (≈ 28.6 µM)

tested on: Bacteroides thetaiotaomicron; assay: Antibacterial activity against anaerobic Bacteroides thetaiotaomicron 1438; format: functional; details: not given; how it was run: as §1

Compound	MIC [µg/mL]
CO/N=C(\C(=O)N[C@@H]1C(=O)N2C(C(=O)O)=C(Sc3ncc(S(C)(=O)=O)s3)CC[C@H]12)c1csc(N)n1	2 (≈ 3.58 µM)

tested on: Prevotella melaninogenica; assay: Antibacterial activity against anaerobic Bacteroides melaninogenicus 1856/28; format: functional; details: not given; how it was run: as §1

Compound	MIC [µg/mL]
CO/N=C(\C(=O)N[C@@H]1C(=O)N2C(C(=O)O)=C(Sc3ncc(S(C)(=O)=O)s3)CC[C@H]12)c1csc(N)n1	0.125 (≈ 0.224 µM)

tested on: Prevotella melaninogenica; assay: Antibacterial activity against anaerobic Bacteroides melaninogenicus 2736; format: functional; details: not given; how it was run: as §1

Compound	MIC [µg/mL]
CO/N=C(\C(=O)N[C@@H]1C(=O)N2C(C(=O)O)=C(Sc3ncc(S(C)(=O)=O)s3)CC[C@H]12)c1csc(N)n1	32 (≈ 57.3 µM)

tested on: Bacteroides fragilis; assay: Antibacterial activity against anaerobic Bacteroides fragilis 111; format: functional; details: not given; how it was run: as §1

Compound	MIC [µg/mL]
CO/N=C(\C(=O)N[C@@H]1C(=O)N2C(C(=O)O)=C(Sc3ncc(S(C)(=O)=O)s3)CC[C@H]12)c1csc(N)n1	> 128

tested on: Bacteroides fragilis; assay: Antibacterial activity against anaerobic Bacteroides fragilis 1877; format: functional; details: not given; how it was run: as §1

Compound	MIC [µg/mL]
CO/N=C(\C(=O)N[C@@H]1C(=O)N2C(C(=O)O)=C(Sc3ncc(S(C)(=O)=O)s3)CC[C@H]12)c1csc(N)n1	32 (≈ 57.3 µM)

tested on: Bacteroides fragilis; assay: Antibacterial activity against anaerobic Bacteroides fragilis 1936B; format: functional; details: not given; how it was run: as §1

Compound	MIC [µg/mL]
CO/N=C(\C(=O)N[C@@H]1C(=O)N2C(C(=O)O)=C(Sc3ncc(S(C)(=O)=O)s3)CC[C@H]12)c1csc(N)n1	> 128

tested on: Clostridioides difficile; assay: Antibacterial activity against anaerobic Clostridium difficile 2994 strain; format: functional; details: not given; how it was run: as §1

Compound	MIC [µg/mL]
CO/N=C(\C(=O)N[C@@H]1C(=O)N2C(C(=O)O)=C(Sc3ncc(S(C)(=O)=O)s3)CC[C@H]12)c1csc(N)n1	0.125 (≈ 0.224 µM)

tested on: Clostridium perfringens; assay: Antibacterial activity against anaerobic Clostridium perfringens 81; format: functional; details: not given
How it was run: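 Agar dilution MIC following NCCLS document M11-A2 (Vol. 10, no. 15), the method for antimicrobial testing of anaerobic bacteria; value reported as minimum inhibitory concentration.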

Compound	MIC [µg/mL]
CO/N=C(\C(=O)N[C@@H]1C(=O)N2C(C(=O)O)=C(Sc3ncc(S(C)(=O)=O)s3)CC[C@H]12)c1csc(N)n1	0.25 (≈ 0.448 µM)

tested on: Clostridium septicum; assay: Antibacterial activity against anaerobic Clostridium septicum 1128; format: functional; details: not given; how it was run: as §1

Compound	MIC [µg/mL]
CO/N=C(\C(=O)N[C@@H]1C(=O)N2C(C(=O)O)=C(Sc3ncc(S(C)(=O)=O)s3)CC[C@H]12)c1csc(N)n1	16 (≈ 28.6 µM)

tested on: Escherichia coli; assay: Antibacterial activity against aerobic Escherichia coli EC14; format: functional; details: not given
How it was run: (§2)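 MIC by agar dilution following the NCCLS M7-A2 (2nd ed.) procedure for bacteria that grow aerobically.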

Compound	MIC [µg/mL]
CO/N=C(\C(=O)N[C@@H]1C(=O)N2C(C(=O)O)=C(Sc3ncc(S(C)(=O)=O)s3)CC[C@H]12)c1csc(N)n1	0.06 (≈ 0.107 µM)

tested on: not listed separately; assay: Antibacterial activity against anaerobic Eubacterium aerofaciens 1235; format: functional; details: Collinsella aerofaciens; how it was run: as §1

Compound	MIC [µg/mL]
CO/N=C(\C(=O)N[C@@H]1C(=O)N2C(C(=O)O)=C(Sc3ncc(S(C)(=O)=O)s3)CC[C@H]12)c1csc(N)n1	32 (≈ 57.3 µM)

tested on: Klebsiella aerogenes; assay: Antibacterial activity against aerobic Enterobacter aerogenes C32; format: functional; details: not given; how it was run: as §2

Compound	MIC [µg/mL]
CO/N=C(\C(=O)N[C@@H]1C(=O)N2C(C(=O)O)=C(Sc3ncc(S(C)(=O)=O)s3)CC[C@H]12)c1csc(N)n1	0.25 (≈ 0.448 µM)

tested on: not listed separately; assay: Antibacterial activity against anaerobic Fusobacterium symbiosum 1470; format: functional, fusobacterium symbosium; details: not given; how it was run: as §1

Compound	MIC [µg/mL]
CO/N=C(\C(=O)N[C@@H]1C(=O)N2C(C(=O)O)=C(Sc3ncc(S(C)(=O)=O)s3)CC[C@H]12)c1csc(N)n1	8 (≈ 14.3 µM)

tested on: Fusobacterium necrophorum; assay: Antibacterial activity against anaerobic Fusobacterium necrophorum 6054A; format: functional; details: not given; how it was run: as §1

Compound	MIC [µg/mL]
CO/N=C(\C(=O)N[C@@H]1C(=O)N2C(C(=O)O)=C(Sc3ncc(S(C)(=O)=O)s3)CC[C@H]12)c1csc(N)n1	0.008 (≈ 0.0143 µM)

tested on: Haemophilus influenzae; assay: Antibacterial activity against aerobic Haemophilus influenzae RES 76; format: functional; details: not given; how it was run: as §2

Compound	MIC [µg/mL]
CO/N=C(\C(=O)N[C@@H]1C(=O)N2C(C(=O)O)=C(Sc3ncc(S(C)(=O)=O)s3)CC[C@H]12)c1csc(N)n1	0.015 (≈ 0.0269 µM)

tested on: Klebsiella pneumoniae; assay: Antibacterial activity against aerobic Klebsiella pneumoniae X26; format: functional; details: not given; how it was run: as §2

Compound	MIC [µg/mL]
CO/N=C(\C(=O)N[C@@H]1C(=O)N2C(C(=O)O)=C(Sc3ncc(S(C)(=O)=O)s3)CC[C@H]12)c1csc(N)n1	0.03 (≈ 0.0537 µM)

tested on: Peptostreptococcus anaerobius; assay: Antibacterial activity against anaerobic Peptostreptococcus anaerobius 1451; format: functional; details: not given; how it was run: as §1

Compound	MIC [µg/mL]
CO/N=C(\C(=O)N[C@@H]1C(=O)N2C(C(=O)O)=C(Sc3ncc(S(C)(=O)=O)s3)CC[C@H]12)c1csc(N)n1	0.5 (≈ 0.895 µM)

tested on: not listed separately; assay: Antibacterial activity against anaerobic Peptostreptococcus intermedius 1264; format: functional; details: not given; how it was run: as §1

Compound	MIC [µg/mL]
CO/N=C(\C(=O)N[C@@H]1C(=O)N2C(C(=O)O)=C(Sc3ncc(S(C)(=O)=O)s3)CC[C@H]12)c1csc(N)n1	0.03 (≈ 0.0537 µM)

tested on: Pseudomonas aeruginosa; assay: Antibacterial activity against aerobic Pseudomonas aeruginosa X239 strain; format: functional; details: not given; how it was run: as §2

Compound	MIC [µg/mL]
CO/N=C(\C(=O)N[C@@H]1C(=O)N2C(C(=O)O)=C(Sc3ncc(S(C)(=O)=O)s3)CC[C@H]12)c1csc(N)n1	> 128

tested on: not listed separately; assay: Antibacterial activity against anaerobic Peptococcus asaccharolyticus 1302; format: functional; details: Peptoniphilus asaccharolyticus; how it was run: as §1

Compound	MIC [µg/mL]
CO/N=C(\C(=O)N[C@@H]1C(=O)N2C(C(=O)O)=C(Sc3ncc(S(C)(=O)=O)s3)CC[C@H]12)c1csc(N)n1	0.25 (≈ 0.448 µM)

tested on: Anaerococcus prevotii; assay: Antibacterial activity against anaerobic Peptococcus prevoti 1281; format: functional; details: not given; how it was run: as §1

Compound	MIC [µg/mL]
CO/N=C(\C(=O)N[C@@H]1C(=O)N2C(C(=O)O)=C(Sc3ncc(S(C)(=O)=O)s3)CC[C@H]12)c1csc(N)n1	0.25 (≈ 0.448 µM)

tested on: Cutibacterium acnes; assay: Antibacterial activity against anaerobic Propionibacterium acnes 79; format: functional; details: not given; how it was run: as §1

Compound	MIC [µg/mL]
CO/N=C(\C(=O)N[C@@H]1C(=O)N2C(C(=O)O)=C(Sc3ncc(S(C)(=O)=O)s3)CC[C@H]12)c1csc(N)n1	0.03 (≈ 0.0537 µM)

tested on: Staphylococcus epidermidis; assay: Antibacterial activity against aerobic Staphylococcus epidermidis 222; format: functional; details: not given; how it was run: as §2

Compound	MIC [µg/mL]
CO/N=C(\C(=O)N[C@@H]1C(=O)N2C(C(=O)O)=C(Sc3ncc(S(C)(=O)=O)s3)CC[C@H]12)c1csc(N)n1	1 (≈ 1.79 µM)

tested on: Streptococcus pneumoniae; assay: Antibacterial activity against aerobic Streptococcus pneumoniae PARK; format: functional; details: not given; how it was run: as §2

Compound	MIC [µg/mL]
CO/N=C(\C(=O)N[C@@H]1C(=O)N2C(C(=O)O)=C(Sc3ncc(S(C)(=O)=O)s3)CC[C@H]12)c1csc(N)n1	0.008 (≈ 0.0143 µM)

tested on: Staphylococcus aureus; assay: Antibacterial activity against aerobic Staphylococcus aureus X1.1 strain; format: functional; details: not given; how it was run: as §2

Compound	MIC [µg/mL]
CO/N=C(\C(=O)N[C@@H]1C(=O)N2C(C(=O)O)=C(Sc3ncc(S(C)(=O)=O)s3)CC[C@H]12)c1csc(N)n1	0.25 (≈ 0.448 µM)
